TAAR1 agonist – human TAAR1 agonism. activation, % at 3 µM. CHO RD-HGA16 TAAR1, Fluo-8 calcium fluorescence; vehicle wells 0%, saturating PEA agonist 100%. Q96RJ0. AID 624467. 360,000 tested, 0.99% active;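 active = activation above the mean activation of all test compounds in the run plus 3 SD, cut at about 38% in these data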
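System: CHO-derived RD-HGA16 cells with stable Gα16 and human TAAR1. Times: 17-24 h plating, Fluo-8 75 min 37 °C, 30 min RT. Measured by: calcium-sensitive Fluo-8 signal, excitation 470-495, emission 515-575 nm. Read-out basis: % activation relative to PEA EC100 response. Control set: DMSO and PEA EC100. Repeats: no replicates (n 1).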
TAAR1 antagonist – antagonists of human TAAR1 | Q96RJ0 | CHO RD-HGA16 TAAR1, Fluo-8 calcium fluorescence, antagonist | inhibition, % at 3 µM | 360,000 tested, 1.5% active | AID 624466;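 active = inhibition above a per-plate cutoff, the mean inhibition of test compounds on that plate plus 3 SD, cut at about 49% in these data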;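 note: 0% = DMSO plus EC80 beta-PEA response and 100% = DMSO alone without agonist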
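Test system – hTAAR1-expressing CHO RD-HGA16 cells, Gα16-coupled · Also added – β-PEA at EC80 concentration, post-compound challenge · Compound – 3 µM, single point · Incubation – dye loading 75 min at 37 °C, then 30 min room temperature · Measured by – Fluo-8 intracellular calcium dye fluorescence, real-time kinetic reads · Benchmarks – vehicle and agonist controls · Replicates – singlicate, one well per test compound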
CHRM1 PAM – positive allosteric modulators of human M1 muscarinic receptor. P11229. CHO-K1 hM1, Fluo-8 calcium fluorescence, ACh EC20; 0% = ACh EC20, 100% = maximal ACh. activation, % at 3 µM. 360,000 tested, 0.088% active; in the data active = activation above about 19%, passing the limit was not always enough
Target sequence (P11229 whole entry, looked up): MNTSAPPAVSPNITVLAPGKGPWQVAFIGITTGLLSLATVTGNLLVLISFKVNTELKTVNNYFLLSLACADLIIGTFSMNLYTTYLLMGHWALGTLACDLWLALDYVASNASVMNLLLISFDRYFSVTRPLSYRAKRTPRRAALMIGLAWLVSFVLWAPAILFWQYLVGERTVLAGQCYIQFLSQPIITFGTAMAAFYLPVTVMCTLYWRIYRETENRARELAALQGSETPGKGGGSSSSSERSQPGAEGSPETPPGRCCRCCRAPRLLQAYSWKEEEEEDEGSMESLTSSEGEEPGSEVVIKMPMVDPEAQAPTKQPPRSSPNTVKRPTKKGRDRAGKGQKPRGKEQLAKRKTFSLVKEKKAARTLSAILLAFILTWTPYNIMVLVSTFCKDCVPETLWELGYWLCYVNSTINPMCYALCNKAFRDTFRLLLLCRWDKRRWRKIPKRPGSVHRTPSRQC
CHRM1 agonist – agonists of human M1 muscarinic receptor; activation, % at 3 µM; AID 588814; 360,000 tested, 0.33% active; CHO-K1 hM1, Fluo-8 calcium fluorescence, agonist mode; 0% DMSO, 100% acetylcholine EC100; P11229;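 active = activation above the run's mean compound activation plus 3 SD, cut at about 16% in these data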;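 note: peak over basal fluorescence ratio within a 140 s kinetic read after compound addition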
CHRM1 antagonist – blocks human M1 muscarinic receptor | P11229 | 360,000 tested, 1.3% active | inhibition, % at 3 µM | CHO-K1 hM1, Fluo-8 calcium fluorescence, ACh EC80 antagonist | AID 588852;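 active = percent inhibition above its own plate's cutoff, namely the mean of that plate's compound wells plus 3 SD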;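 note: peak over basal fluorescence ratio during 140 s after agonist addition; 0% = ACh EC80 plus DMSO and 100% = DMSO alone without agonist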
nonsel antag count – nonselective antagonist in TAAR1 antagonist counter-screen; 2,400 tested, 77% active; AID 651780; counterscreen cell line, calcium fluorescence, antagonist mode; shares compounds with TAAR1 antagonist; inhibition, % at 3 µM; in the data active = inhibition above about 22%;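 note: CHO-Ga16 host cells stimulated with ATP at an EC80 level; 0% = agonist EC80 plus vehicle and 100% = vehicle without agonist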
TAAR1 antag conf – confirmation of human TAAR1 antagonists; TAAR1-expressing cells, fluorescence antagonist read-out; inhibition, % at 3 µM; 2,400 tested, 40% active; shares compounds with TAAR1 antagonist; in the data active = inhibition above about 49%;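 note: CHO-Ga16 host cells challenged with agonist PEA near its EC80; 0% = agonist at EC80 plus vehicle and 100% = vehicle with no agonist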
Ga16 nonsel ag – nonselective Ga16 agonism, counter-screen; shares compounds with TAAR1 antagonist; Ga16-expressing cells, calcium fluorescence, agonist counterscreen; activation, % at 3 µM; 2,400 tested, 18% active; AID 651953; in the data active = activation above about 12%;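 note: 0% = vehicle wells and 100% = saturating stimulus response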
TAAR1 ag count – counter-screen for human TAAR1 antagonists: TAAR1 agonists; AID 651955; shares compounds with TAAR1 antagonist; 2,400 tested, 2% active; hTAAR1 cell line, fluorescence activation, agonist mode; activation, % at 3 µM; in the data active = activation above about 37%;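 note: CHO cells stably expressing TAAR1 with calcium dye readout; 0% = DMSO vehicle and 100% = full agonist response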
The depositor's hits bear a star; · = no result shown. Hits are enriched below; roughly 3.4% of the tested compounds scored in any of these assays.

SMILES | TAAR1 agonist | TAAR1 antagonist | CHRM1 PAM | CHRM1 agonist | CHRM1 antagonist | nonsel antag count | TAAR1 antag conf | Ga16 nonsel ag | TAAR1 ag count
O=C(COC(=O)c1ccc(O)cc1O)Nc1cc(-c2ccccc2)nn1-c1ccccc1 | 12 | 72* | 6 | 0 | -3 | 35* | 38 | 9 | 11
Cc1cc(C)c(S(=O)(=O)N2CCN(C(=O)c3c(C)nn(-c4ccccc4)c3Cl)CC2)c(C)c1 | 13 | 68* | -14 | -3 | 20 | 35* | 46 | 8 | 5
Cc1ccc(NC(=O)CN(Cc2ccco2)Cc2ccccc2O)cc1C | 3 | 52* | 3 | -3 | -4 | 24* | 45 | 5 | 7
Cc1ccc2c(c1)N(CC(=O)NCCCc1ccccc1)C(=O)c1cccnc1O2 | 13 | 73* | -16 | 0 | 27 | 27* | 45 | 9 | 8
CSc1ccc(CN2CCC(C)(Oc3cccc(Cl)c3)C2)cc1 (stereo unspecified) | 0 | -6 | -8 | -7 | -4 | · | · | · | ·
Cc1nc2c(OCc3ccc(C(F)(F)F)cc3)cccn2c1N(C)C(=O)CCC1CCCC1 | 1 | 29 | -26 | -8 | 28 | · | · | · | ·
O=C(CSCC(=O)N1CCCc2ccccc21)Nc1nc(-c2ccccc2)cs1 | 0 | 51* | -2 | 0 | 0 | 29* | 34 | 3 | 3
CCCN1CCCCC(NC(=O)c2ccc3ccccc3c2)C1=O (stereo unspecified) | 0 | -11 | · | · | · | · | · | · | ·
O=C(Nc1ccc(F)c(Cl)c1)C1CCCC1 | 0 | -13 | 2 | -5 | -4 | · | · | · | ·
COc1ccc(OC)c(NC(=O)C2CCCN(S(=O)(=O)c3cccc4cccnc34)C2)c1 (stereo unspecified) | 12 | 60* | -16 | -2 | 14 | 24* | 40 | 9 | 7
Cc1ccc2nc(-c3cccc(-c4cccc(Cl)c4)c3)c(NCc3ccccc3)n2c1 | 10 | 73* | -11 | -5 | 27 | 32* | 33 | 2 | 3
Cn1c2ccccc2c(=O)c2c(=O)n(-c3ccccc3)c(C3CCCCC3)nc21 | 10 | -30 | 8 | -9 | -4 | · | · | · | ·
O=C(N/N=C/c1ccc2ncccc2c1)c1cc(-c2cccs2)nc2ccccc12 | 3 | 57* | -6 | -3 | -6 | 27* | 44 | 5 | 15
Cc1cccc(NC(=O)c2cc(-c3ccco3)nc3ccccc23)n1 | 18 | 55* | 0 | -3 | 3 | 27* | 50* | 7 | 5
CC(C)c1ccc(NC(=O)Nc2nc(C(N)COCc3ccccc3)cs2)cc1 (stereo unspecified) | 31 | 6 | 3 | 2 | 10 | · | · | · | ·
c1ccc(CCc2ccccc2-c2nc(-c3ccccn3)no2)cc1 | 19 | 51* | 3 | -1 | 0 | 12 | 31 | 9 | 16
CCOc1cc(C(=S)N2CCOCC2)ccc1OC(=O)c1cccc(C)c1 | 9 | 66* | -9 | -2 | 18 | 31* | 48 | 5 | 1
Cc1cc(N(CCO)CCO)nc(-n2nc(C)cc2C)n1 | 5 | -3 | 5 | -1 | -21 | · | · | · | ·
Cc1ccc(C)c(N2CCN(C(=O)CCc3nc(-c4ccccc4Br)no3)CC2)c1 | 4 | 67* | -13 | -1 | 18 | 32* | 46 | 6 | 4
Fc1ccc2nc(-c3ccc(CN4CCC5(CC4)CNc4ccccc45)cc3)c(-c3ccccc3)nc2c1 | -3 | -21 | · | · | · | · | · | · | ·
Cc1ccc(S(=O)(=O)N2CC(CBr)=CCC2c2ccccc2)cc1 (stereo unspecified) | 1 | -21 | · | · | · | · | · | · | ·
O=C1NC[C@@H](c2ccccc2)OC(=O)[C@H](Cc2ccc(F)cc2)C/C=C\C[C@H]1CC(=O)N(CCO)Cc1ccccc1 | 28 | 68* | -8 | -6 | 16 | 30* | 45 | 8 | 6
Cn1c(=O)c2cc(NC(=O)CCc3ccccc3)ccc2n1Cc1cccc(C(F)(F)F)c1 | 11 | 3 | 1 | 1 | -6 | · | · | · | ·
CCC(=O)N[C@H]1CC[C@@H](CCn2cc(C3CC3)nn2)O[C@@H]1CO | 3 | -5 | · | · | · | · | · | · | ·
CCOC(=O)c1cc(C(C)(C)C)n(CCCN2CCOCC2)c1C | 0 | -27 | 5 | -3 | -10 | · | · | · | ·
SMILES | TAAR1 agonist | TAAR1 antagonist | CHRM1 PAM | CHRM1 agonist | CHRM1 antagonist | nonsel antag count | TAAR1 antag conf | Ga16 nonsel ag | TAAR1 ag count
COC(=O)C[C@H]1C=C[C@H](NC(=O)Nc2ccccc2)[C@@H](CO)O1 | 4 | -7 | · | · | · | · | · | · | ·
CC(=O)Oc1cc(C)c(Cl)c2c(OC(C)=O)cc(C(C)=O)c(O)c12 | 2 | -3 | · | · | · | · | · | · | ·
CCOC(=O)C1C(C(=O)OCC)C2C(=O)C3C(C(=O)OCC)C(C(=O)OCC)C3C(=O)C12 (stereo unspecified) | 1 | 8 | 1 | 1 | -15 | · | · | · | ·
CC(C)(C)NC(=O)COC(=O)c1c2c(nc3ccccc13)CCC2 | 8 | 60* | -22 | -6 | 31* | 27* | 41 | 7 | 6
COc1ccc(NC(=O)CN(C)C(=O)c2cc(-c3ccco3)nc3ccccc23)cc1 | 13 | 36 | -1 | -5 | 2 | · | · | · | ·
COCCn1ccc2c(OCC(=O)Nc3ccccc3OC)cccc2c1=O | 8 | 58* | -2 | -2 | 5 | 27* | 41 | 8 | 5
Cc1cc(C)c(S(=O)(=O)N2CCCOC2CNC(=O)C(=O)NCCc2c[nH]c3ccccc23)c(C)c1 (stereo unspecified) | 32 | 75* | -16 | -3 | 27 | 52* | 68* | 18* | 24
COc1ccc(-c2cc3nc(-c4ccccc4)cc(N4CCCC(O)C4)n3n2)cc1 (stereo unspecified) | 6 | 41 | -5 | -5 | 11 | · | · | · | ·
CN(c1ccc(OCC(=O)OCC(=O)c2c(N)n(C)c(=O)n(C)c2=O)cc1)S(=O)(=O)c1ccc2ccccc2c1 | 15 | 77* | 2 | 0 | 12 | 35* | 56* | 9 | 10
N#Cc1ccc(COC(=O)CN2C(=O)NC3(CCCC3)C2=O)cc1 | 4 | 9 | 2 | -2 | 6 | · | · | · | ·
COc1ccccc1NC(=O)Cn1nnc(-c2ccccc2NC(=O)c2ccco2)n1 | 13 | 56* | 13 | -2 | -11 | 21 | 35 | 9 | 13
COC(=O)C(Nc1ccccc1Cl)(c1cc(C)c(O)c(C)c1)C(F)(F)F (stereo unspecified) | 8 | 83* | -3 | -3 | 5 | 8 | 40 | 4 | 8
O=C(Cc1ccccc1)NNc1c2ccccc2nc2ccccc12 | 1 | 9 | 3 | -14 | 0 | · | · | · | ·
CCc1nc(SCC(=O)NCCc2ccccc2)n[nH]1 | 33 | 75* | 7 | -1 | -32 | -2 | 70* | 0 | 49*
